Assay outcomes: PubChem, several laboratories
RanGTP-Imp inh: inhibitors of RanGTP-importin-beta interaction, primary screen, biochemical, FRET, CFP-Ran, YFP-importin-beta, homogeneous. Ran GTPase (GTP-bound) - importin-beta complex. cell-free CFP-Ran/YFP-importin-beta FRET ratio. inhibition, % (test concentration not listed). 1.1% of 300,000 active;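 active = more than half of the replicate wells show a fall in the fluorescence ratio signal beyond about 16%, limit read from the data, passing the limit was not always enough; inconclusive = exactly half of the replicate wells pass the set limit; inactive = fewer than half of replicates pass the limit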;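 also: 0% = DMSO wells and 100% = Ran loaded with GDP instead of GTP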
TbHK1 inh: Trypanosoma brucei hexokinase 1 inhibitors, primary screen, biochemical, G6PDH-coupled NADH absorbance, MLSCN library. hexokinase 1 [Trypanosoma brucei]. inhibition, % at 10 µM. AID 1430, 2008. 0.11% of 220,000 active. recombinant TbHK1, G6PDH-coupled NADH A340;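 active = inhibition of 50% or more in the single-dose primary screen; inactive = inhibition below 50%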
Runt-SMMHC FRET: inhibitors of RUNX1 Runt–CBFb-SMMHC binding, primary screen, biochemical, FRET, Cerulean-Runt, Venus-CBFb-SMMHC, uHTS; Runt-related transcription factor 1 (Homo sapiens) + Core-binding factor subunit beta …; Cerulean-Runt/Venus-CBFb-SMMHC FRET ratio 530/480, 1 h; inhibition, % at 20 µM; 0.74% of 220,000 active;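 active = mean inhibition across duplicate retests at 20 µM reaching about 50%, limit read from the data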;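 also: 0% = DMSO wells and 100% = wells with excess untagged CBFb-SMMHC; inhibitors lower the FRET ratio by blocking Runt binding to CBFb-SMMHC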
Target sequence (Q01196 whole entry, looked up): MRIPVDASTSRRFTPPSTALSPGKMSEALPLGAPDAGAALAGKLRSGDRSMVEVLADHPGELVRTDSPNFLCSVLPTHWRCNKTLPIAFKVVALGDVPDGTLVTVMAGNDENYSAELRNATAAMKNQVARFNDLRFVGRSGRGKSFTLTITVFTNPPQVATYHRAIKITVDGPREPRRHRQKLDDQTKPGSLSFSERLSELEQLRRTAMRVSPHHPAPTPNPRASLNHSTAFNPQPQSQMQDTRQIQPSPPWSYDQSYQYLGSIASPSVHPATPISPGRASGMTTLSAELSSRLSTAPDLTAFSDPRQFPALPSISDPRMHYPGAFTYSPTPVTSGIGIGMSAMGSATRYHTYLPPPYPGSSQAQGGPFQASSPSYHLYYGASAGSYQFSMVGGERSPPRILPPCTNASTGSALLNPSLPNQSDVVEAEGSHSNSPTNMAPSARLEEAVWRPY
Target sequence (Q13951 whole entry, looked up): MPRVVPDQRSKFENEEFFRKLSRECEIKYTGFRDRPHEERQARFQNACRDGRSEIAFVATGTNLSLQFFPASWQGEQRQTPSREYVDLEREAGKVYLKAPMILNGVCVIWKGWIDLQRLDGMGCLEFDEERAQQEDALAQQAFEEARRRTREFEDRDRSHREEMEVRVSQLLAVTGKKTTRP
Runt-CBFb FRET: inhibitors of RUNX1 Runt–CBFb binding, primary screen, biochemical, FRET, Cerulean-Runt, Venus-CBFb, uHTS | Runt-related transcription factor 1 (Homo sapiens) + Core-binding factor subunit beta … | Cerulean-Runt/Venus-CBFb FRET ratio 530/480, 1 h | inhibition, % at 20 µM | 0.46% of 220,000 active;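 active = inhibition over about 50% at 20 µM in the single-dose screen, limit read from the data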;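 also: 0% = DMSO wells and 100% = excess unlabeled CBFb competitor control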
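Assay system: Cerulean-Runt domain / Medium: Tris 50 mM pH 7.5, KCl, K2SO4, 0.01% BSA / Timing: protein complex preformed 1 h, compound exposure 1 h, room temperature, dark / Measured by: FRET, excitation 422 nm, emission at 530 and 480 nm / Evaluation: loss of energy transfer signal / Control set: 5 µM unlabeled CBFb as full-inhibition high control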
Hck-Nef inh: inhibitors of Nef-activated human Hck kinase, primary screen, biochemical, Z-Lyte FRET, 384-well, Hck-YEEI. Tyrosine-protein kinase HCK (Homo sapiens), P08631. Recombinant Hck-YEEI plus Nef, Z-Lyte FRET kinase assay. inhibition, % at 20 µM. 0.68% of 220,000 active. AID 463187, 2010;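 active = Hck-Nef kinase inhibition above about 50%, limit read from the data; inactive = inhibition below that limit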;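 also: 0% = DMSO with Hck plus Nef and 100% = Hck alone without Nef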
p97 ATPase inh: inhibitors of human p97 ATPase, primary screen, biochemical; Transitional endoplasmic reticulum ATPase (Homo sapiens), P55072; recombinant p97 ATPase, Kinase-Glo ATP luminescence, 3 h; inhibition, % at 8 µM; 0.42% of 220,000 active; AID 1481, 2009; in the data active = inhibition above about 15%;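 also: 0% = DMSO vehicle and 100% = wells lacking enzyme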
G6PDH ctr: Leuconostoc G6PDH inhibition, confirmation, counter-screen for TbHK1 inhibitor project, biochemical, DPI cherry-picked compounds, single concentration | inhibition, % at 10 µM | AID 2516, 2010 | 7% of 210 active | purified G6PDH, NADH absorbance, 1 h | shares compounds with TbHK1 inh;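 active = at least 50% inhibition in the glucose-6-phosphate dehydrogenase coupled counterscreen; inconclusive = no clear call, values can overlap the other calls; inactive = inhibition below 50%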
TbHK1 rescreen: TbHK1 inhibitor retest, confirmation, biochemical, DPI cherry-picked primary actives; shares compounds with TbHK1 inh; recombinant TbHK1, G6PDH-coupled NADH A340 absorbance; inhibition, % at 10 µM; 10% of 210 active; AID 2560, 2010;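 active = inhibition of at least 50% in both of the two screening runs; inconclusive = at least 50% in one run, below 50% in the other; inactive = inhibition below 50% in both runs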;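 also: 0% and 100% set by the maximum and minimum signal control wells on each plate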
p97 inh conf: p97 ATPase inhibitors, retest, confirmation, biochemical. shares compounds with p97 ATPase inh. 44% of 760 active. inhibition, % at 8 µM. recombinant p97 ATPase, Kinase-Glo ATP luminescence;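 active = percent inhibition of p97 ATPase above a set limit, the primary screen's mean plus 3 SD, cut at about 15% in these data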;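 also: 0% = DMSO wells and 100% = wells lacking p97 protein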
An asterisk follows results filed as active; ? = inconclusive; · = no result shown. An excerpt weighted towards active compounds, which were near 2.1% of everything screened.

SMILES	RanGTP-Imp inh	TbHK1 inh	Runt-SMMHC FRET	Runt-CBFb FRET	Hck-Nef inh	p97 ATPase inh	G6PDH ctr	TbHK1 rescreen	others
CCC(=O)NC(c1cccs1)c1cc([N+](=O)[O-])c2cccnc2c1O (configuration not stated)	-1.5	52.1*	3.5	7.1	0.6	-2.3	-23.4	6.3
COC(=O)c1c(NC(=O)Cc2ccccc2)sc2c1CCN(C(C)C)C2	0.7	·	·	·	·	·	·	·
COCCCn1c(=O)/c(=C\c2ccccc2OC(F)F)s/c1=C(/C#N)C(N)=O	5.7	2.3	-7.9	-19.0	24.0	3.6	·	·
O=C(O)CSc1cc(NS(=O)(=O)c2cccc([N+](=O)[O-])c2)c2ccccc2c1O	0.5	62.6*	-3.6	15.4	44.5	26.7*	74.2*	62.3*	p97 inh conf=40.0*
Fc1ccc(Nc2nc(NCc3ccco3)c3ccccc3n2)cc1	-1.6	-11.1	0.4	0.3	-9.7	27.5*	·	·	p97 inh conf=34.2*
Cc1ccc(S(=O)(=O)N2C(=O)CCC2C(N)=O)cc1 (configuration not stated)	-5.4	·	·	·	·	·	·	·
CC(C)Sc1cc(Cl)nc(NC(=O)Nc2ccccc2)n1	2.9	·	·	·	·	·	·	·
O=C(CCl)NNC(=O)c1c(O)c2ccccc2[nH]c1=O	1.4	-9.0	-1.6	0.4	3.2	20.7*	·	·	p97 inh conf=32.0*
CC(=O)Nc1cccc(NC(=O)c2cc(-c3cccnc3)nc3ccc(Br)cc23)c1	3.5	-11.7	-11.5	-0.1	1.5	7.7	·	·
CCN(CC)S(=O)(=O)c1ccc(C(=O)Nc2ncn(Cc3ccccc3)n2)cc1	-2.2	63.7*	2.6	-1.1	6.6	-1.1	-5.5	2.3
COc1ccc(/C=N/N(C)c2cc(=O)n(C)c(=O)[nH]2)cc1OC	·	-72.3	10.2	6.2	11.6	18.2*	·	·	p97 inh conf=5.0
CN1C(=O)C(C)(C)c2cc(S(=O)(=O)N3CCC(C(=O)NCc4ccccc4Cl)CC3)ccc21	2.1	·	·	·	·	·	·	·
CN(C)c1ccc(C(=S)N2CCOCC2)cc1	·	68.9*	6.0	4.0	7.5	-4.7	-19.8	-30.1
NS(=O)(=O)c1ccc(N/N=C/c2ccc(O)c(O)c2O)c([N+](=O)[O-])c1	·	67.5*	64.6*	42.6	50.6*	47.9*	-41.2	14.9	p97 inh conf=49.6*
COc1cccc(C(NC(=O)c2ccccc2F)NC(=O)c2ccccc2F)c1	-6.6	-1.1	3.9	-3.7	3.6	0.7	·	·
CC12CCC(C(=O)NC(c3ccccc3)c3ccccc3)(OC1=O)C2(C)C (configuration not stated)	4.6	60.6*	2.4	3.1	-0.1	-7.1	-6.7	3.8
CC1CCCCC1NC(=O)C1CCC(CNS(=O)(=O)c2cccc3cccnc23)CC1 (configuration not stated)	-11.1	·	·	·	·	·	·	·
Cc1onc(-c2ccccc2)c1C(=O)NC(=S)Nc1sc2c(c1C#N)CCC(C)C2 (configuration not stated)	-0.9	-13.4	16.2	20.2	-2.1	4.4	·	·
